ChEMBL document CHEMBL1221342, “Synthesis and in vitro antitumor activity of new 4,5-dihydropyrazole derivatives” (Bioorg Med Chem, 2010)

Tests used:
Format in all cases: functional
CCRF-CEM = assay: Growth inhibition of human CCRF-CEM cells after 48 hrs by SRB assay
Procedure, shortened: (§1)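 NCI 60-cell-line screen. Cells grown in RPMI1640 with 5% fetal calf serum and 2 mM L-glutamine, with inoculum density set by cell line. Preincubated 24 h, then given compound in DMSO at 10^-4 to 10^-8 M (five 10-fold steps) for 48 h continuous exposure. Growth measured by SRB protein assay. GI50, TGI and LC50 reported as –log molar.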

HL-60(TB) = assay: Growth inhibition of human HL-60(TB) cells after 48 hrs by SRB assay; conditions: HL-60, 48 h
Procedure, shortened: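 NCI 60-cell-line screen: cells grown in RPMI1640 with 5% fetal calf serum and 2 mM L-glutamine, preincubated 24 h, then exposed to compound in DMSO at five concentrations (10^-4 to 10^-8 M) for 48 h continuous exposure. Growth estimated by sulforhodamine B protein assay; reported as pGI50 (-log molar concentration inhibiting net cell growth by 50%).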

[1] = Growth inhibition of human […] cells after 48 hrs by SRB assay; procedure, shortened: as §1
SR = assay: Growth inhibition of human SR cells after 48 hrs by SRB assay; procedure, shortened: as §1
EKVX = assay: Growth inhibition of human EKVX cells after 48 hrs by SRB assay; procedure, shortened: as §1
HOP-62 = assay: Growth inhibition of human HOP62 cells after 48 hrs by SRB assay; conditions: HOP-62, 48 h; procedure, shortened: as §1
NCI-H460 = assay: Growth inhibition of human NCI-H460 cells after 48 hrs by SRB assay; conditions: NCI-H460, 48 h; procedure, shortened: as §1
NCI-H522 = assay: Growth inhibition of human NCI-H522 cells after 48 hrs by SRB assay; conditions: NCI-H522, 48 h; procedure, shortened: as §1
HCT-15 = assay: Growth inhibition of human HCT15 cells after 48 hrs by SRB assay; conditions: HCT-15, 48 h; procedure, shortened: as §1
HT-29 = assay: Growth inhibition of human HT-29 cells after 48 hrs by SRB assay; conditions: HT-29, 48 h; procedure, shortened: as §1
KM12 = assay: Growth inhibition of human KM12 cells after 48 hrs by SRB assay; conditions: KM12, 48 h; procedure, shortened: as §1
SW-620 = assay: Growth inhibition of human SW620 cells after 48 hrs by SRB assay; conditions: SW-620, 48 h; procedure, shortened: as §1
SF-268 = assay: Growth inhibition of human SF268 cells after 48 hrs by SRB assay; conditions: SF-268, 48 h; procedure, shortened: as §1
SF-539 = assay: Growth inhibition of human SF539 cells after 48 hrs by SRB assay; conditions: SF-539, 48 h; procedure, shortened: as §1
SNB-75 = assay: Growth inhibition of human SNB75 cells after 48 hrs by SRB assay; conditions: SNB-75, 48 h; procedure, shortened: as §1
Malme-3M = assay: Growth inhibition of human MALME-3M cells after 48 hrs by SRB assay; procedure, shortened: as §1
SK-MEL-2 = assay: Growth inhibition of human SK-MEL-2 cells after 48 hrs by SRB assay; conditions: SK-MEL-2, 48 h; procedure, shortened: as §1
MDA-MB-435 = assay: Growth inhibition of human MDA-MB-435 cells after 48 hrs by SRB assay; conditions: MDA-MB-435, 48 h; procedure, shortened: as §1
SK-MEL-5 = assay: Growth inhibition of human SK-MEL-5 cells after 48 hrs by SRB assay; conditions: SK-MEL-5, 48 h; procedure, shortened: as §1
IGROV-1 = assay: Growth inhibition of human IGROV1 cells after 48 hrs by SRB assay; conditions: IGROV-1, 48 h; procedure, shortened: as §1
OVCAR-3 = assay: Growth inhibition of human OVCAR-3 cells after 48 hrs by SRB assay; conditions: OVCAR-3, 48 h; procedure, shortened: as §1
OVCAR-8 = assay: Growth inhibition of human OVCAR8 cells after 48 hrs by SRB assay; conditions: OVCAR-8, 48 h; procedure, shortened: as §1
NCI/ADR-RES = assay: Growth inhibition of human NCI/ADR-RES cells after 48 hrs by SRB assay; procedure, shortened: as §1
SK-OV-3 = assay: Growth inhibition of human SKOV3 cells after 48 hrs by SRB assay; conditions: SK-OV-3, 48 h; procedure, shortened: as §1
786-0 = assay: Growth inhibition of human 786-0 cells after 48 hrs by SRB assay; conditions: 786-0, 48 h; procedure, shortened: as §1
A498 = assay: Growth inhibition of human A498 cells after 48 hrs by SRB assay; conditions: A498, 48 h; procedure, shortened: as §1
CAKI-1 = assay: Growth inhibition of human Caki1 cells after 48 hrs by SRB assay; conditions: CAKI-1, 48 h; procedure, shortened: as §1
TK-10 = assay: Growth inhibition of human TK10 cells after 48 hrs by SRB assay; conditions: TK-10, 48 h; procedure, shortened: as §1
UO-31 = assay: Growth inhibition of human UO31 cells after 48 hrs by SRB assay; conditions: UO-31, 48 h; procedure, shortened: as §1
DU-145 = assay: Growth inhibition of human DU145 cells after 48 hrs by SRB assay; conditions: DU-145, 48 h; procedure, shortened: as §1
[2] = Growth inhibition of human Hs 578T cells after 48 hrs by SRB assay; procedure, shortened: as §1
BT-549 = assay: Growth inhibition of human BT549 cells after 48 hrs by SRB assay; conditions: BT-549, 48 h; procedure, shortened: as §1
T47D = assay: Growth inhibition of human T47D cells after 48 hrs by SRB assay; conditions: read-out: pTGI (converted); procedure, shortened: as §1

CCN(CC)c1ccc(C2CC(c3cc(OC)c(OC)c(OC)c3)=NN2)cc1 (centres undefined)
0.631 µM: TGI (CCRF-CEM; read-out: pTGI (converted)) | GI50 (HCT-15) | TGI (SNB-75; read-out: pTGI (converted)) | TGI ([2]; read-out: pTGI (converted))
12.6 µM: TGI (NCI-H460; read-out: pTGI (converted))
1 µM: TGI (SR; read-out: pTGI (converted))
> 100 µM: TGI (HCT-15; read-out: pTGI (converted)) | TGI (HT-29; read-out: pTGI (converted)) | TGI (KM12; read-out: pTGI (converted)) | TGI (SW-620; read-out: pTGI (converted)) | TGI (Malme-3M; read-out: pTGI (converted)) | TGI (SK-MEL-2; read-out: pTGI (converted)) | TGI (OVCAR-3; read-out: pTGI (converted)) | TGI (NCI/ADR-RES; read-out: pTGI (converted)) | TGI (SK-OV-3; read-out: pTGI (converted)) | TGI (TK-10; read-out: pTGI (converted)) | TGI (UO-31; read-out: pTGI (converted)) | TGI (T47D)
0.316 µM: GI50 (HOP-62) | GI50 (NCI-H460) | GI50 (HT-29) | GI50 (SF-539) | TGI (MDA-MB-435; read-out: pTGI (converted)) | GI50 (IGROV-1)
39.8 µM: GI50 (TK-10)
3.16 µM: TGI (SK-MEL-5; read-out: pTGI (converted))
5.01 µM: TGI (BT-549; read-out: pTGI (converted))
0.398 µM: GI50 [1] | GI50 (EKVX) | GI50 (KM12) | GI50 (SW-620) | GI50 (OVCAR-3) | GI50 (OVCAR-8) | GI50 (A498) | GI50 (DU-145) | GI50 (BT-549)
0.794 µM: TGI (EKVX; read-out: pTGI (converted)) | GI50 (SF-268) | GI50 (SK-MEL-5) | TGI (A498; read-out: pTGI (converted)) | TGI (CAKI-1; read-out: pTGI (converted)) | GI50 (UO-31)
6.31 µM: TGI (IGROV-1; read-out: pTGI (converted))
0.2 µM: GI50 (CCRF-CEM) | GI50 (SNB-75) | GI50 (CAKI-1)
0.158 µM: GI50 (MDA-MB-435) | GI50 (786-0)
1.26 µM: TGI (SF-539; read-out: pTGI (converted))
0.501 µM: GI50 (NCI/ADR-RES) | GI50 (SK-OV-3) | TGI (786-0; read-out: pTGI (converted))
7.94 µM: TGI (OVCAR-8; read-out: pTGI (converted))
0.251 µM: GI50 (HL-60(TB)) | GI50 (SR) | GI50 (NCI-H522) | GI50 [2]
2 µM: TGI (HL-60(TB); read-out: pTGI (converted)) | TGI (NCI-H522; read-out: pTGI (converted))
3.98 µM: TGI ([1]; read-out: pTGI (converted)) | TGI (HOP-62; read-out: pTGI (converted))
1.58 µM: GI50 (SK-MEL-2) | TGI (DU-145; read-out: pTGI (converted))
20 µM: GI50 (Malme-3M)
